Series [1] can be described thus: Metabolic stability in human liver microsomes assessed as compound remaining at 25 uM after 60 mins by HPLC analysis in presence of NADPH. It counts as ADME. The note with it: read-out: Stability. A digest of the protocol:
(§1)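 Human or mouse liver microsomes at 0.5 mg/mL in 100 mM potassium phosphate pH 7.4 with 3 mM MgCl2, test compound 25 µM final, with or without (control) 2 mM NADPH; 37 °C for one hour, then stopped with equal volume acetonitrile containing 0.1% trifluoroacetic acid. Value: peak area with NADPH relative to no-NADPH control, as percent remaining.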

A short description of series [2]: Aqueous solubility of the compound by nephlometric method. Format: physicochemical. A digest of the protocol:
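Maximum solubility in water, measured by nephelometry.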

The test system of series [3] is Escherichia coli. Put plainly: Inhibition of lactose permease-dependent [3H]TMG uptake in Escherichia coli HN1157 up to 20 uM. The gist of the method: (§2)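 Proton motive force probed in E. coli HN1157 by LacY permease-mediated accumulation of [methyl-3H] thiogalactopyranoside (stock 1 mCi/ml, 7 Ci/mmol), compounds tested at concentrations up to 20 µM.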
Series [4] has as its system Escherichia coli. As to the kind of experiment: Antibacterial activity against Escherichia coli at 100 uM. Format: functional, organism-based.
The subject of another series is HeLa. As to the kind of experiment: Cytotoxicity against human HeLa cells. It counts as cell-based.
Series [5] concerns Escherichia coli. Put plainly: Inhibition of lactose permease in Escherichia coli HN1157 assessed as [3H]TMG accumulation up to 20 uM relative to control. The gist of the method:
as §2

Series [6] has as its system Escherichia coli. As to the kind of experiment: Inhibition of multidrug resistance efflux pump in wild-type Escherichia coli AB1157 assessed as concentration required to reduce piperacillin MIC by 4-fold by checkerboard assay.
For series [7], the system named is Escherichia coli. As to the kind of experiment: Effect on outer membrane permeability in AcrAB-deficient Escherichia coli HN1159 assessed as influx of nitrocefin at 20 uM. It counts as functional.
Another series concerns Enterobacteriaceae. As to the kind of experiment: Antimicrobial activity against Enterobacteriaceae. Format: functional.
The subject of series [8] is Escherichia coli. As to the kind of experiment: Inhibition of multidrug resistance efflux pump in Escherichia coli assessed as concentration required to reduce levofloxacin MIC by 4-fold by checkerboard assay.
Series [9] is described as follows: Metabolic stability in mouse liver microsomes assessed as compound remaining at 25 uM after 60 mins by HPLC analysis in presence of NADPH. As to conditions: read-out: Stability. Format: ADME. The gist of the method:
as §1
Background: Liver microsomes are vesicles of endoplasmic reticulum, rich in cytochrome P450 enzymes.

The test system of series [10] is Escherichia coli. Put plainly: Antibacterial activity against TolC-deficient Escherichia coli AB1157. It counts as functional. The gist of the method: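 MIC determined following CLSI guidelines, with modifications from the authors' earlier work, in the TolC-deficient mutant of E. coli AB1157.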
In series [11] the test system is Escherichia coli. As to the kind of experiment: Antibacterial activity against wild-type Escherichia coli AB1157. Format: functional. A digest of the protocol:
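MIC determined according to CLSI guidelines, with modifications described in earlier work.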

A short description of series [12]: Inhibition of mouse liver microsome CYP3A4 at 3 uM after 10 mins by luminescence assay. It counts as ADME. As to conditions: microsomes.
Series [13] has as its system Escherichia coli. Put plainly: Effect on outer membrane permeability in AcrAB-deficient Escherichia coli HN1159 assessed as influx of nitrocefin at 20 ug/ml. It counts as functional.
Series [14] has as its system Escherichia coli. Put plainly: Inhibition of lactose permease in Escherichia coli HN1157 assessed as [3H]TMG accumulation up to 100 uM relative to control.

SMILES strings stand for the structures. Converted amounts (≈) assume the structure as drawn. The source made the active and inactive calls. Unless noted, the calls are words filed in the database; no cut-off is given here. Where a SMILES comes first, the peptide text is derived from it. Bridges are numbered along the chain shown (N, C = ends). [ ]: non-standard residue; d: D form. Dab = NCC[C@H](N)C(=O)O Bounds are passed on as bounds.

As a reminder, the solubility (kinetic) is the concentration staying in solution when a stock, usually in DMSO, is diluted into the medium. A word on the inhibition: it is the percentage by which the read-out fell short of the control. In general, CC50 refers to the concentration giving 50% cytotoxicity. In general, MIC refers to the lowest concentration found to suppress growth. Read a low MIC as greater potency.

On to `CC1(C)Cc2c(C#N)c(SCCc3ccccc3)nc(N3CCOCC3)c2CO1`, for which the remaining at 1 h, 25 µM in series [1] and in [9] was 0% each time. This molecule came in with a solubility (kinetic) in series [2] of 12 µM (≈ 4.91 µg/mL). For the same molecule, the inhibition entry in the series on Escherichia coli [3] was “inactive”. In addition, the outcome in the series on Escherichia coli [4] was inactive. Also, in the series on HeLa, the cytotoxic concentration (CC50) is over 100 µM. For the same molecule, the [3H]TMG accumulation relative to control in the series with Escherichia coli [5] was determined as 102%. The INH with Escherichia coli [6] and in the series on Escherichia coli [8] was 3.1 µM in each case. Moreover, the Activity with Escherichia coli [7] turned out to be 90%. In addition, the MIC against Enterobacteriaceae is at least 100 µM.

Turning to `C[C@H]1COc2c(N3CCN(C)CC3)c(F)cc3c(=O)c(C(=O)O)cn1c23` [LEVOFLOXACIN], the minimal inhibitory concentration (MIC) against Escherichia coli [10] was 0.016 µM (≈ 0.00578 µg/mL); in the series with Escherichia coli [11] it was 0.063 µM (≈ 0.0228 µg/mL).

On to `CCN1CCN(C(=O)N[C@@H](C(=O)N[C@@H]2C(=O)N3[C@@H]2SC(C)(C)[C@@H]3C(=O)O)c2ccccc2)C(=O)C1=O` [PIPERACILLIN], for which the MIC stood at 0.125 µM (≈ 0.0647 µg/mL) against Escherichia coli [10] and 4 µM (≈ 2.07 µg/mL) in the series on Escherichia coli [11].

In the case of `COc1cccc(CCSc2nc(N3CCOCC3)c3c(c2C#N)CC(C)(C)OC3)c1`, the remaining at 1 h, 25 µM in series [1] came to 8%; in series [9], 0%. Moreover, in series [2], the solubility (kinetic) is 50 µM (≈ 22 µg/mL). In addition, the inhibition result in the series on Escherichia coli [3] is “inactive”. In addition, the outcome with Escherichia coli [4] was inactive. This molecule also registered a CC50 in the series with HeLa of over 100 µM. The [3H]TMG accumulation relative to control in the series with Escherichia coli [5] is 99%. For the same molecule, the values for the INH in the series on Escherichia coli [6] and in the series on Escherichia coli [8] were 1.6 µM and 2.4 µM, respectively. Besides, the “inhibition (INH)” value in series [12] turned out to be 29%. Moreover, the Activity in the series with Escherichia coli [7] is 94%.

For the molecule `COCCN1CCN(c2nc(SCCc3ccc(OC)c(OC)c3)c(C#N)c3c2COC(C)(C)C3)CC1`, the remaining at 1 h, 25 µM in series [1] was found to be 20%; in [9] it was 13%. Also, the kinetic solubility in series [2] was at least 100 µM. For the same molecule, the inhibition entry in the series with Escherichia coli [3] is “inactive”. Moreover, in the series with Escherichia coli [4], the result was inactive. In the series with HeLa, this molecule yielded a CC50 of 38.8 µM. Moreover, the [3H]TMG accumulation relative to control with Escherichia coli [5] is 100%. In addition, the INH in the series on Escherichia coli [6] is 0.4 µM; with Escherichia coli [8], 1.6 µM. Moreover, the “inhibition (INH)” value in series [12] came to 48%. Moreover, the Activity in the series with Escherichia coli [7] is 100%.

For `CC(C)C[C@@H]1NC(=O)[C@@H](Cc2ccccc2)NC(=O)[C@H](CCN)NC(=O)[C@@H](NC(=O)[C@H](CCN)NC(=O)[C@@H](N)[C@@H](C)O)CCNC(=O)[C@H]([C@@H](C)O)NC(=O)[C@H](CCN)NC(=O)[C@H](CCN)NC1=O` [POLYMYXIN B NONAPEPTIDE] (H-T[Dab][Dab][Dab][dF]L[Dab][Dab]T; lactam 3-C), in the series with Escherichia coli [13], the Activity was found to be 162%.

For `N#CC(C#N)=NNc1cccc(Cl)c1`, the inhibition with Escherichia coli [14] amounted to 3%.

The values above are taken from ChEMBL document CHEMBL3399972, “Structure-activity relationships of a novel pyranopyridine series of Gram-negative bacterial efflux pump inhibitors” (Bioorg Med Chem, 2015).
